# Screens: PubChem, Johns Hopkins Ion Channel Center
# RGS4 pot: potentiators or activators of RGS4 | HEK293 M3R/inducible RGS4, carbachol calcium flux Fluo4; stronger effect = lower value | B-score at 10 µM | hit rate 0.92% among 310,000 | AID 463111;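 active means B-score of the integrated calcium signal more than 4 SD below the library mean, with starting fluorescence not abnormally high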;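 further: negative B-score means reduced calcium response which marks RGS4 activation or potentiation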
#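 test system = M3R-expressing HEK293 line, RGS4 induced by doxycycline | probe or stimulus = carbachol at ECmax as muscarinic agonist stimulus | timing = dye loading 30 min 37 °C, buffer rest 30 min RT | signal = calcium dye Fluo4 fluorescence | evaluation = B score from integrated fluorescence ratio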
# MrgX1 PAM: human MrgX1 positive allosteric modulation, primary screen. Q96LB2. MrgX1-HEK293, Fluo-4 calcium flux, FDSS; stronger effect = higher value. B-score at 10 µM. hit rate 0.63% among 310,000;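 active means plate-corrected calcium response at least 3 library SD above typical, normal starting fluorescence, not activating the receptor alone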;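 further: compound read alongside a low EC10 to EC30 dose of BAM8-22 agonist; peak minus trough fluorescence over baseline measured at the second addition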
# Target sequence (Q96LB2 whole entry, looked up): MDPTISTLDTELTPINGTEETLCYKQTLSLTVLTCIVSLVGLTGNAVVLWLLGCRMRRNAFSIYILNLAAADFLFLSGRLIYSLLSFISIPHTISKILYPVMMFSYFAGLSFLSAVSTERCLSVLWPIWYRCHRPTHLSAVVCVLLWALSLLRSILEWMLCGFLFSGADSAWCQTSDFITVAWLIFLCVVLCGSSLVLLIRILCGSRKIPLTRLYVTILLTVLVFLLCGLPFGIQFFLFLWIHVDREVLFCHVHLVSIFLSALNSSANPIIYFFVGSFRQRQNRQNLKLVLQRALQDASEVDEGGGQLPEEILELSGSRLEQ
# MrgX1 antag: human MrgX1 receptor antagonism, primary screen; hit rate 1.3% among 310,000; B-score at 10 µM; Q96LB2; MRGX1-HEK293 calcium flux, Fluo-4, BAM8-22 antagonism; stronger effect = lower value;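 active means calcium-response B-score plate-corrected more than 3 library SD below zero, starting fluorescence within 5 deviations, no agonist response on first addition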;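 further: peak minus trough fluorescence over baseline after final BAM8-22 challenge near maximal dose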
# MrgX1 agonist: activates human MrgX1 receptor signaling; MrgX1-HEK293 cells, Fluo-4 calcium fluorescence, agonist mode; stronger effect = higher value; hit rate 0.44% among 310,000; Q96LB2; B-score at 10 µM;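 active means calcium response B-score plate-corrected fluorescence ratio at least 3 library SD, with starting fluorescence B-score inside 5 SD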
#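 Assay system: stable human MrgX1 HEK293 cell line. Quantity: 15,000 cells per well. Schedule: cells plated overnight, dye loaded 0.5 h 37 °C, 0.5 h room temperature. Detection: Fluo-4 NW calcium-flux fluorescence, kinetic read. Read-out basis: peak-minus-minimum fluorescence over baseline, converted to B scores. Control set: positive and negative control wells on each plate.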
# RGS4 inh: human RGS4 inhibition; HEK293 M3R/RGS4 inducible, Fluo-4 calcium flux; stronger effect = higher value; triggered by carbachol at its EC20; P49798; hit rate 0.45% among 310,000; B-score at 10 µM;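 active means B-score, a plate-corrected calcium signal, over three deviations above library mean, with baseline fluorescence within five deviations of library mean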;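 further: RGS4 expression induced by doxycycline in cells with stable M3 receptor; B-score is computed from the integrated fluorescence ratio over baseline after carbachol; higher B-score means a larger calcium signal and so more RGS4 inhibition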
# Target sequence (P49798 whole entry, looked up): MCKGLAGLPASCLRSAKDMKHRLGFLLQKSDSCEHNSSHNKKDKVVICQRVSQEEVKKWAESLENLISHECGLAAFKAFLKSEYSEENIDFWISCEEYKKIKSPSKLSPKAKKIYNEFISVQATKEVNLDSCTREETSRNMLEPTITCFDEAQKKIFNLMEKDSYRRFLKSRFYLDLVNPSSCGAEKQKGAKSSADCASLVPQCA
# Hits are given with their value; . = inactive; / = no result given. Rows were chosen to be rich in hits. Some 3.5% of all compounds tested hit in one or more screens of this group.
SMILES,RGS4 pot,MrgX1 PAM,MrgX1 antag,MrgX1 agonist,RGS4 inh
CN(CCC1CCOCC1)C(=O)CC1C(=O)NCCN1Cc1ccccc1F (stereo not given),.,.,.,.,.
Cc1ccc(-c2nc3ccccn3c2Nc2ccccc2)o1,.,.,.,.,.
Cc1ccc(OCC(=O)NNC(=S)NC(=O)c2ccc(Br)o2)c(C)c1,-10.7,10.2,.,.,.
CCn1c(O)c(/C=N/N=C/c2ccccc2)c2ccc(C3=NNC(=O)CC3)cc21,.,.,-4.8,.,.
Cc1ccc(C(=O)N2CCN=C2SCc2ccc([N+](=O)[O-])cc2)cc1,.,.,-7.1,.,.
CC(=O)c1cccc(NC(=O)CNC(=O)Cc2ccccc2)c1,.,.,.,.,.
COc1ccc2sc(N(CCCN(C)C)C(=O)c3ccc(S(=O)(=O)N4CCCC4)cc3)nc2c1,-7.25,.,.,.,.
Cc1ccc(-c2cc(Cc3ccc(F)cc3)c(=O)[nH]n2)cc1,.,.,.,.,.
Cn1c(=O)c2c(nc(CN3CCc4ccccc4C3)n2Cc2ccc(Cl)cc2)n(C)c1=O,.,.,.,.,.
CC(=O)Nc1ccc(/C=C2\Sc3ccccc3C2=O)cc1,.,.,.,.,.
Cc1ccccc1OCCC(=O)OCC(=O)Nc1c(C)nn(-c2ccccc2)c1C,.,.,.,.,.
COc1cc(/C=C2\C(=N)N3N=CSC3=NC2=O)cc(Br)c1OC(=O)c1ccco1,.,.,.,34,.
Cc1nn(-c2ccc(N3CCOCC3)nn2)c(C)c1CCC(=O)NCc1ccccc1,.,.,.,.,.
O=C(CN1C(=O)c2ccccc2S1(=O)=O)NCc1c(F)cccc1F,.,.,.,.,.
CCCn1c(=O)c(C(=O)NNC(=O)c2ccc(Cl)cc2Cl)c(O)c2ccccc21,.,.,.,38,.
Cc1c(CCC(=O)NCCCCCC(=O)O)c(=O)oc2c(C)c3oc4c(c3cc12)CCCC4,.,.,.,.,.
COc1ccc(CCNC(=O)CCC(=O)Nc2nnc(C(C)C)s2)cc1OC,.,.,.,.,.
NC(=O)CSC1=N/C(=C\c2ccco2)C(=O)N1c1ccc(OC(F)F)cc1,.,.,.,.,.
CN1C(=O)/C(=C\c2ccc(N(C)C)cc2)OC1=S,.,.,.,63.1,.
CCCCNC(=S)N(CCCO)Cc1cc2cc3c(cc2[nH]c1=O)OCCO3,.,.,.,.,.
COc1ccc(/C=C(/C(=O)c2ccc(Cl)cc2Cl)n2cncn2)cc1,.,.,.,34.9,.
Oc1ccc2ccccc2c1/C=N/Nc1ccccc1,.,.,.,.,.
CCNC(=S)NNC(=O)c1cc(-c2ccc(OCC)cc2)nc2ccccc12,.,.,.,.,.
CC(C)c1ccc(S(=O)(=O)N(C)C2(C)CCS(=O)(=O)C2)cc1 (stereo not given),.,.,.,.,.
O=c1cc(-c2ccccc2Cl)oc2c(NS(=O)(=O)c3cc(Cl)cc(Cl)c3O)ccc(O)c12,.,.,.,40.4,.
SMILES,RGS4 pot,MrgX1 PAM,MrgX1 antag,MrgX1 agonist,RGS4 inh
Cc1cc(-n2c(C)cc(C(=O)CSc3ncnc4ccccc34)c2C)no1,.,.,-4.7,.,.
CCCN1C(=O)/C(=C/C=C2\N(CC)c3ccccc3C2(C)C)SC1=S,.,12.3,.,.,.
CCOC(=O)c1ccc(NC(=S)N2CCSC2c2ccc(OC)cc2)cc1 (stereo not given),.,.,.,.,.
CCCCn1c(-c2ccc([N+](=O)[O-])cc2)n[nH]c1=S,-10,.,.,.,.
CC(C)CC(=O)Nc1ccc(-c2nnn(CC(=O)NCc3ccco3)n2)cc1,.,.,.,.,.
CCOc1ccc(NC(C(=O)Nc2cccc(C(C)=O)c2)c2ccccc2)cc1 (stereo not given),.,.,.,.,.
CN1CCN(S(=O)(=O)c2cccc(C(=O)Nc3nc(-c4ccccc4)cs3)c2)CC1,.,.,.,.,.
COc1cc(C(=O)Nc2nnc(SC)s2)c([N+](=O)[O-])cc1OC,.,.,.,.,.
O=C(O)c1ccccc1-c1ccccc1C(=O)Nc1ccc(-c2nc3cc(Cl)ccc3o2)cc1,.,.,-5.55,.,.
Cc1cc(C)n2nc(C(=O)OCC(=O)c3c[nH]c4ccccc34)nc2n1,.,.,-5.5,.,.
O=c1c2c([N+](=O)[O-])cc([N+](=O)[O-])cc2sn1Cc1ccccc1,.,.,.,37,.
Cc1nc(NCC(c2ccccc2)N(C)C)c2c(C)c(C)sc2n1 (stereo not given),-9.5,.,.,.,.
CNCc1ccccc1Sc1ccc(O)c(O)c1,-7.5,.,-5.7,.,.
CC(C)C[C@@H](COc1ccccc1)N1CCN(CCc2ccccc2)CCC1=O,.,11,.,.,.
COc1ccc(CN(CCC(c2ccccc2)c2ccco2)C(=O)c2ccco2)cc1 (stereo not given),-8.18,.,.,.,.
CCOC(=O)C1=C(C)N=c2s/c(=C/c3cccc([N+](=O)[O-])c3O)c(=O)n2C1c1ccc(OC)cc1OC (stereo not given),-8.37,.,.,.,.
Cc1ccc(NC(=O)C(C)OC(=O)c2ccc(NC(=O)CC#N)cc2)cc1S(=O)(=O)N1CCOCC1 (stereo not given),.,.,-4.54,.,.
COc1ccc(C(=O)CC(=O)c2ccccc2)cc1,.,.,.,.,.
CN1CCN(C2=Nc3cc(F)ccc3Cc3ccccc32)CC1,.,.,.,.,.
Cc1ccccc1C(=O)NC1CCN(C(=O)Nc2ccccc2Cl)CC1,.,.,.,.,.
COc1ccc(-n2nc(C(=O)N3CCCCC3)c(C)c(C#N)c2=O)cc1,.,.,-5.8,.,.
COc1ccccc1-c1nc2c(c(SCC(=O)N3CCCCC3)n1)Cc1c(CO)cnc(C)c1O2,-8.1,.,.,.,.
O=C(CN(C1CCCCC1)S(=O)(=O)c1ccccc1)N1CCCC1,.,.,.,.,.
O=C1NC(=S)/C(=C\c2ccc(-c3ccccc3Cl)o2)S1,-7.39,.,.,.,.
CC1(C)CC(=O)c2c(O)cc(OCC(=O)Nc3ccc(S(N)(=O)=O)cc3)cc2O1,.,.,.,.,.
SMILES,RGS4 pot,MrgX1 PAM,MrgX1 antag,MrgX1 agonist,RGS4 inh
Cc1csc(N/N=C/c2c(F)cccc2Cl)n1,.,9.8,.,.,.
NS(=O)(=O)c1ccc(NNC(=O)c2ccc(F)cc2F)cc1,.,.,.,.,.
CCCc1nc2ccc(NC(=O)c3ccco3)cc2c(=O)n1Cc1ccc(Cl)cc1,.,.,-6.7,.,.
O=C(Nc1cccc(-c2cn3c(n2)SCC3)c1)c1ccc2ccccc2n1,.,.,.,.,.
CC1(C)Cc2c(sc3c2c(=N)n(Cc2ccco2)c(=O)n3Cc2ccc(F)cc2)CO1,/,.,-4.56,.,/
Cc1ccc(N2C(=O)c3ccccc3C2C(=O)c2ccc(C)c(C)c2O)cc1 (stereo not given),-7,.,.,.,.
CCC(C)(C)C1CCc2[nH]nc(C(=O)NCCCNC(=O)OC(C)(C)C)c2C1 (stereo not given),/,.,.,.,/
COc1ccc(NC(=O)CSc2ccc3ccccc3c2)cc1S(=O)(=O)N1CCCCC1,.,.,.,.,.
